Active and inactive are the calls of the source. The rule behind the calls is not given here.
Experiments:
Rattus norvegicus [1] = assay: Antihepatotoxic activity against CCl4-induced liver damage in rat assessed as decrease in serum SGOT level at 10 mg/kg, po by calorimetric assay (reference value: 74.52 +/- 0.695 IU/L); format: functional
Rattus norvegicus [2] = assay: Antihepatotoxic activity against CCl4-induced liver damage in rat assessed as decrease in serum SGPT level at 10 mg/kg, po by calorimetric assay (reference value: 85.27 +/- 2.05 IU/L); format: functional
Rattus norvegicus [3] = assay: Antihepatotoxic activity against CCl4-induced liver damage in rat assessed as decrease in ALP level at 10 mg/kg, po after 1 hr by photoelectric reading analysis (reference value: 66.157 +/- 2.886 KA); format: functional
Rattus norvegicus [4] = assay: Antihepatotoxic activity against CCl4-induced liver damage in rat assessed as increase in total protein level at 10 mg/kg, po (reference value: 3.54 +/- 0.67 g/dl); format: functional
Rattus norvegicus [5] = assay: Antihepatotoxic effect against CCl4-induced liver damage in rat assessed as appearance of normal parenchyma at 10 mg/kg, po by microscopic examination-based histopathological analysis; format: functional, organism-based; parameters: dose 10 mg/kg
Outline: (§1)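 Livers taken from Wistar rats (n = 5 per group) dosed with CCl4 1.5 ml/kg p.o. plus agents at 10 mg/kg p.o.; silymarin reference and normal controls included. Liver sections examined microscopically and scored descriptively for necrosis, inflammation, sinusoidal dilatation, central vein appearance, cytoplasmic staining, parenchyma and vascular change.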

Rattus norvegicus [6] = assay: Antihepatotoxic effect against CCl4-induced liver damage in rat assessed as appearance of sinusoidal dilution in centrizonal area at 10 mg/kg, po by microscopic examination-based histopathological analysis; format: functional, organism-based; parameters: dose 10 mg/kg; outline: as §1
Rattus norvegicus [7] = assay: Antihepatotoxic effect against CCl4-induced liver damage in rat assessed as appearance of moderate sinusoidal dilution around central vein at 10 mg/kg, po by microscopic examination-based histopathological analysis; format: functional, organism-based; parameters: dose 10 mg/kg; outline: as §1
Rattus norvegicus [8] = assay: Antihepatotoxic effect against CCl4-induced liver damage in rat assessed as fine vascular changes in hepatocytes at 10 mg/kg, po by microscopic examination-based histopathological analysis; format: functional, organism-based; parameters: dose 10 mg/kg; settings: Hepatocyte; outline: as §1
Rattus norvegicus [9] = assay: Antihepatotoxic effect against CCl4-induced liver damage in rat assessed as appearance of uniformly stained cytoplasm at 10 mg/kg, po by microscopic examination-based histopathological analysis; format: functional, organism-based; parameters: dose 10 mg/kg; outline: as §1
Rattus norvegicus [10] = assay: Antihepatotoxic effect against CCl4-induced liver damage in rat assessed as appearance of mild dilution of sinusoidal spaces at 10 mg/kg, po by microscopic examination-based histopathological analysis; format: functional, organism-based; parameters: dose 10 mg/kg; settings: Sinusoidal space; outline: as §1
Rattus norvegicus [11] = assay: Antihepatotoxic effect against CCl4-induced liver damage in rat assessed as appearance of visible central vein at 10 mg/kg, po by microscopic examination-based histopathological analysis; format: functional, organism-based; parameters: dose 10 mg/kg; outline: as §1
Rattus norvegicus [12] = assay: Antihepatotoxic effect against CCl4-induced liver damage in rat assessed as absence of necrosis at 10 mg/kg, po by microscopic examination-based histopathological analysis; format: functional, organism-based; parameters: dose 10 mg/kg; outline: as §1
Rattus norvegicus [13] = assay: Antihepatotoxic effect against CCl4-induced liver damage in rat assessed as appearance of little dilution at 10 mg/kg, po by microscopic examination-based histopathological analysis; format: functional, organism-based; parameters: dose 10 mg/kg; outline: as §1
Rattus norvegicus [14] = assay: Antihepatotoxic effect against CCl4-induced liver damage in rat assessed as appearance of clear central vein at 10 mg/kg, po by microscopic examination-based histopathological analysis; format: functional, organism-based; parameters: dose 10 mg/kg; outline: as §1
Rattus norvegicus [15] = assay: Antihepatotoxic effect against CCl4-induced liver damage in rat assessed as appearance of moderate sinusoidal dilution at 10 mg/kg, po by microscopic examination-based histopathological analysis; format: functional, organism-based; parameters: dose 10 mg/kg; outline: as §1

`COc1ccc(C2=NNC(c3ccc4c(c3)OCCO4)C2)cc1OC` (stereo not drawn) gave an Activity (Rattus norvegicus [1]) of 58.85 IU/L, an Activity (Rattus norvegicus [2]) of 64.95 IU/L and an Activity (Rattus norvegicus [3]) of 49.48 KA. For the same compound, the Activity (Rattus norvegicus [4]) was 3.82 g/dL, the Activity (Rattus norvegicus [5]) was “Active” and the Activity (Rattus norvegicus [6]) was “Active”.

For `c1ccc(C2=NNC(c3ccc4c(c3)OCCO4)C2)cc1` (stereo not drawn), the Activity (Rattus norvegicus [1]) was 62.85 IU/L, the Activity (Rattus norvegicus [2]) was 65 IU/L and the Activity (Rattus norvegicus [3]) was 53.14 KA. The Activity (Rattus norvegicus [4]) was 4.04 g/dL, the Activity (Rattus norvegicus [7]) was “Active” and the Activity (Rattus norvegicus [8]) was “Active”.

For SILYMARIN, the Activity (Rattus norvegicus [1]) was 56.2 IU/L, the Activity (Rattus norvegicus [2]) was 61.3 IU/L and the Activity (Rattus norvegicus [3]) was 48.6 KA. For the same compound, the Activity (Rattus norvegicus [4]) was 4.2 g/dL, the Activity (Rattus norvegicus [9]) was “Active” and the Activity (Rattus norvegicus [10]) was “Active”. For the same compound, the Activity (Rattus norvegicus [11]) was “Active” and the Activity (Rattus norvegicus [12]) was “Active”.

With `Cc1cccc(C2=NNC(c3ccc4c(c3)OCCO4)C2)c1` (stereo not drawn) the Activity (Rattus norvegicus [1]) was 64.85 IU/L, the Activity (Rattus norvegicus [2]) was 64.13 IU/L and the Activity (Rattus norvegicus [3]) was 55.74 KA. The Activity (Rattus norvegicus [4]) was 3.98 g/dL, the Activity (Rattus norvegicus [13]) was “Active” and the Activity (Rattus norvegicus [14]) was “Active”.

Compound `Oc1ccc(C2=NNC(c3ccc4c(c3)OCCO4)C2)c(O)c1` (stereo not drawn) has an Activity (Rattus norvegicus [1]) of 58.57 IU/L, an Activity (Rattus norvegicus [2]) of 62.09 IU/L and an Activity (Rattus norvegicus [3]) of 58.22 KA. The Activity (Rattus norvegicus [4]) was 3.82 g/dL, the Activity (Rattus norvegicus [15]) was “Active” and the Activity (Rattus norvegicus [5]) was “Active”.

For `Clc1ccc(C2=NNC(c3ccc4c(c3)OCCO4)C2)cc1` (stereo not drawn), the Activity (Rattus norvegicus [1]) was 63.42 IU/L, the Activity (Rattus norvegicus [2]) was 65.81 IU/L and the Activity (Rattus norvegicus [3]) was 46.06 KA. For the same compound, the Activity (Rattus norvegicus [4]) was 3.91 g/dL, the Activity (Rattus norvegicus [7]) was “Active” and the Activity (Rattus norvegicus [8]) was “Active”.

From ChEMBL document CHEMBL1921787, “Synthesis and antihepatotoxic activity of 5-(2,3-dihydro-1,4-benzodioxane-6-yl)-3-substituted-phenyl-4,5-dihydro-1H-pyrazole derivatives” (2011)
